Assays:
[1] = Drug excretion in Crj:CD(SD)IGS rat urine assessed as excretion ratio of [14C] at 0.5 mg/kg, iv administered as bolus dose measured from 0 to 24 hrs by HPLC-based liquid scintillation counting analysis; format: ADME, organism-based; parameters: dose 0.5 mg/kg, route intravenous; conditions: in vivo
Summary of the method: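 Male rats in metabolic cages with urine/feces separator, or beagle dogs, after a 0.5 mg/kg iv bolus of [14C]M-III in saline. Radioactivity in urine and feces collected 0–24 h (rats) or 0–168 h (dogs) was counted and expressed as percent of dose. Mean ± S.D., n = 3.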

Canis familiaris = test: Unbound renal clearance in Beagle dog at 0.5 mg/kg, iv administered as bolus dose measured from 0 to 168 hrs by HPLC-based liquid scintillation counting analysis; format: ADME, organism-based, Canis lupus familiaris, Kidney; parameters: dose 0.5 mg/kg, route intravenous; conditions: in vivo
Summary of the method: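 After a 0.5 mg/kg iv bolus of [14C]M-III, urine was collected 0–24 h (rat) or 0–168 h (dog) and injected directly onto HPLC with fraction collection and scintillation counting. M-III in urine was derived from the urinary 14C excretion ratio and the [14C]M-III composition. CLrenal = urinary M-III amount / AUC0–24 h (rat) or AUC0–168 h (dog). Unbound CLrenal = CLrenal / free fraction.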

Rattus norvegicus [2] = test: Intrinsic total body clearance in Crj:CD(SD)IGS rat at 0.125 mg/hr, iv administered as continuous infusion by HPLC based liquid scintillation counting analysis in presence of 16 mg/hr/kg probenecid; format: ADME, organism-based; conditions: in vivo
Summary of the method: (§1)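 Rats received a continuous iv infusion of [14C]M-III at 0.125 mg/rat/h, with probenecid co-infused at 16, 31 or 62 mg/h/kg or vehicle alone, for 5 h. Arterial plasma was sampled during infusion. CLtot = infusion rate / steady-state plasma M-III (120–180 min). Unbound fraction was measured by ultrafiltration of 5-h plasma (10,000 MWCO, 1500g, 37°C, 10 min). CLint = CLtot / unbound ratio.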

Rattus norvegicus [3] = test: Unbound renal clearance in Crj:CD(SD)IGS rat at 0.5 mg/kg, iv administered as bolus dose measured from 0 to 24 hrs by HPLC-based liquid scintillation counting analysis; format: ADME, organism-based, Kidney; parameters: dose 0.5 mg/kg, route intravenous; conditions: in vivo
Summary of the method: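 Male Crj:CD(SD)IGS rats received [14C]M-III in saline as an IV bolus at 0.5 mg–2.6 MBq/kg. Urine was collected in metabolic cages over 0–24 h. M-III in urine was taken as total urinary 14C times the M-III fraction, measured by direct HPLC, 1-min fraction collection and scintillation counting. CLrenal = urinary M-III / AUC. Unbound CLrenal = CLrenal / free fraction, from in vivo ultrafiltration binding. n = 3.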

[4] = In vivo plasma protein binding in Crj:CD(SD)IGS rat at 0.125 mg/hr, iv administered as continuous infusion by ultrafiltration method; format: ADME, organism-based; conditions: read-out: PPB (converted); summary of the method: as §1
[5] = In vivo plasma protein binding in Crj:CD(SD)IGS rat at 0.125 mg/hr, iv administered as continuous infusion by ultrafiltration method in presence of 62 mg/hr/kg probenecid; format: ADME, organism-based; conditions: with probenecid 62 mg/hr/kg, read-out: PPB (converted); summary of the method: as §1
[6] = Apparent volume of distribution in Beagle dog at 0.5 mg/kg, iv administered as bolus dose by HPLC-based liquid scintillation counting analysis; format: ADME, organism-based, Canis lupus familiaris; parameters: dose 0.5 mg/kg, route intravenous; conditions: in vivo, read-out: Vd(app)
Summary of the method: (§2)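 [14C]M-III in saline given as a single iv bolus at 0.5 mg/kg to male rats (tail-vein blood, 5 min–24 h) or male beagle dogs (cephalic-vein blood, 5 min–168 h). Heparinized plasma counted for radioactivity; M-III quantified by HPLC with fraction collection and liquid scintillation counting. C5 min read directly; terminal t1/2 by linear regression, kel = ln2/t1/2, Vd = dose/back-extrapolated C0, CLtot = dose/AUCinf. Mean ± S.D., n = 3.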

[7] = Ratio of drug level in kidney cortex to plasma in Beagle dog at 0.5 mg/kg, iv administered as bolus dose by HPLC-based liquid scintillation counting analysis; format: ADME, organism-based, Canis lupus familiaris; parameters: dose 0.5 mg/kg, route intravenous
Summary of the method: (§3)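 Rats received [14C]M-III in saline by continuous jugular-vein infusion for 4 h (0.5 mg/rat/h per methods; 0.25 mg/h in legend), then aortic blood and kidneys were collected. Dogs received a 0.5 mg/kg iv bolus, with blood and kidneys (cortex and medulla separated) collected at 24 h. 14C was measured in tissue homogenates and plasma as a tissue/plasma ratio. Rat n = 3, dog n = 2.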

Rattus norvegicus [8] = test: Intrinsic total body clearance in Crj:CD(SD)IGS rat at 0.125 mg/hr, iv administered as continuous infusion by HPLC based liquid scintillation counting analysis in presence of 31 mg/hr/kg probenecid; format: ADME, organism-based; conditions: in vivo; summary of the method: as §1
[9] = Ratio of drug level in kidney to plasma in Crj:CD(SD)IGS rat at 0.25 mg/hr, iv administered as continuous infusion by HPLC-based liquid scintillation counting analysis; format: ADME, organism-based; summary of the method: as §3
[10] = Plasma concentration in Crj:CD(SD)IGS rat at 0.125 mg/hr, iv administered as continuous infusion measured after 3 hrs by HPLC based liquid scintillation counting analysis in presence of probenecid; format: ADME, organism-based; conditions: with probenecid (dose not stated)
Summary of the method: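 Rats were continuously infused iv with [14C]M-III at 0.125 mg/rat/h, plus probenecid (4.7, 9.4, 18.6 mg/rat/h) or vehicle. Femoral-artery blood was taken at 0.5, 1, 2, 3 and 4 h, with terminal aortic blood at 5 h. Plasma radioactivity was measured, with probenecid quantified by HPLC-UV at 240 nm against spiked-plasma calibration from 0.1 to 100 µg/ml.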

[11] = In vitro plasma protein binding in dog at 50 ug/ml by ultrafiltration method; format: ADME, cell-free, Canis lupus familiaris; conditions: read-out: PPB (converted)
Summary of the method: (§4)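 [14C]M-III in saline was added to rat or dog plasma at final 0.5, 5 and 50 µg/ml. Plasma was ultrafiltered by centrifugation at 1500g and 37°C for 10 min, and 14C was measured in plasma and filtrate. Mean ± S.D., n = 3.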

[12] = Total body clearance in Crj:CD(SD)IGS rat at 0.125 mg/hr, iv administered as continuous infusion by HPLC based liquid scintillation counting analysis in presence of 16 mg/hr/kg probenecid; format: ADME, organism-based; conditions: in vivo, with probenecid 16 mg/hr/kg; summary of the method: as §1
[13] = AUC infinity in Beagle dog at 0.5 mg/kg, iv administered as bolus dose by HPLC-based liquid scintillation counting analysis; format: ADME, organism-based, Canis lupus familiaris; parameters: time infinity, dose 0.5 mg/kg, route intravenous; conditions: plasma
Summary of the method: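 Male beagles (7.4–10.0 kg) got a single IV injection of [14C]M-III in saline (2.5 mg/ml), 0.5 mg–1.0 MBq/kg. Cephalic-vein blood was taken from 5 min to 168 h and spun for heparinized plasma. Plasma was deproteinized with acetonitrile, run on reverse-phase HPLC and collected as 1-min fractions counted by LSC. AUCinf = AUClast + Clast/kel; n = 3.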

[14] = Terminal half life in Beagle dog at 0.5 mg/kg, iv administered as bolus dose by HPLC-based liquid scintillation counting analysis; format: ADME, organism-based, Canis lupus familiaris; parameters: dose 0.5 mg/kg, route intravenous; conditions: in vivo, read-out: beta t1/2 (converted); summary of the method: as §2
[15] = In vitro plasma protein binding in dog at 0.5 ug/ml by ultrafiltration method; format: ADME, cell-free, Canis lupus familiaris; conditions: read-out: PPB (converted); summary of the method: as §4
[16] = Ratio of drug level in kidney medulla to plasma in Beagle dog at 0.5 mg/kg, iv administered as bolus dose by HPLC-based liquid scintillation counting analysis; format: ADME, organism-based, Canis lupus familiaris; parameters: dose 0.5 mg/kg, route intravenous; summary of the method: as §3

Drug excretion [1]: 84.7%
CL free (Canis familiaris): 0.0585 mL/min/kg
CL (Rattus norvegicus [2]): 53.83 mL/min/kg
CL free (Rattus norvegicus [3]): 96.3 mL/min/kg
fraction unbound [4]: 0.088
fraction unbound [5]: 0.184
Vd [6]: 0.0989 L/kg
Kp [7]: 0.1
CL (Rattus norvegicus [8]): 11.9 mL/min/kg
Kp [9]: 3.5
concentration at 3 h [10]: 3600 ng/mL
fraction unbound at 50 ug/ml [11]: 0.154
clearance [12]: 4.45 mL/min/kg
AUC(0-inf) [13]: 596 µg·h/mL
half-life [14]: 120 h
fraction unbound at 0.5 ug/ml [15]: 0.098
Kp [16]: 0.2
Compound: N[14c]1[14cH][14cH][14c](OS(=O)(=O)O)[14cH][14c]1Cl
